Assay results from ChEMBL document CHEMBL1142666, “Novel [2',5'-bis-O-(tert-butyldimethylsilyl)-beta-D-ribofuranosyl]- 3'-spiro-5''-(4''-amino-1'',2''-oxathiole-2'',2" -dioxide) derivatives with anti-HIV-1 and anti-human-cytomegalovirus activity” (J Med Chem, 2005).

Legend:
Settings in all cases: Homo sapiens
CCRF-CEM [1] = assay: Effective concentration required to inhibit HIV-2 ROD in CEM cell culture; format: functional, cell-based
Method in brief: (§1)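 CEM cells (4 × 10^5/mL) infected at ~100 CCID50/mL and mixed with compound dilutions. Giant cell formation scored microscopically at day 4. EC50 = concentration inhibiting virus-induced cytopathicity by 50%.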

MT4 [2] = assay: Cytostatic concentration required to inhibit MT-4 cell proliferation; format: functional
Method in brief: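 Mock-infected MT-4 cells (3 × 10^5/mL) incubated with compound dilutions for 5 days. Viable cells counted by trypan blue exclusion. CC50 = concentration reducing viable MT-4 cell number by 50%.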

HEL [3] = assay: Effective concentration required to inhibit HCMV Davis in HEL Cells; format: functional, cell-based
Method in brief: (§2)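 Confluent HEL cells infected with HCMV at 100 PFU/well. After 1-2 h, residual virus removed and MEM with 2% inactivated FCS added, with compound in duplicate at 5-fold dilution steps. After 7 days at 37 °C in 5% CO2, cells fixed with ethanol and Giemsa-stained; plaques or CPE scored microscopically. IC50 interpolated graphically; mean of two independent experiments.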

HEL [4] = assay: Cytostatic concentration required to inhibit HEL cell proliferation; format: functional
Method in brief: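 HEL fibroblasts seeded at 5 × 10^3 cells/well and grown 24 h, then given compound in duplicate. After 3 days at 37 °C in 5% CO2, cell number read on a Coulter counter. CC50 = concentration reducing cell growth by 50%.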

CCRF-CEM [5] = assay: Effective concentration required to inhibit HIV-1 IIIB in CEM cell culture; format: functional, cell-based; method in brief: as §1
HEL [6] = assay: Effective concentration required to inhibit HCMV AD-169 in HEL Cells; format: functional, cell-based; method in brief: as §2
MT4 [7] = assay: Effective concentration required to inhibit HIV-2 ROD in MT-4 cell culture; format: functional, cell-based
Method in brief: (§3)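 MT-4 cells (3 × 10^5/mL) infected at ~100 CCID50/mL and mixed with compound dilutions. Cytopathicity read by trypan blue exclusion at day 5. EC50 = concentration giving 50% protection against virus-induced loss of viability.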

HEL [8] = assay: Minimal cytotoxic concentration required to cause microscopically visible alteration of cell morphology in HEL Cells; format: functional
Method in brief: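 Uninfected HEL cells exposed to compound. Minimum cytotoxic concentration is the lowest level giving a microscopically detectable change in cell morphology.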

MT4 [9] = assay: Effective concentration required to inhibit HIV-1 IIIB in MT-4 cell culture; format: functional, cell-based; method in brief: as §3
CCRF-CEM [10] = assay: Cytostatic concentration required to inhibit CEM cell proliferation; format: functional
Method in brief: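 CEM cells, mock-infected, grown with serial compound dilutions for 4 days. CC50 taken as the concentration that inhibits CEM cell proliferation by 50%.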

CCRF-CEM [11] = assay: Cytostatic concentration of the cell proliferation; format: functional

| Structure (SMILES) | EC50 (CCRF-CEM [1]) [µM] | EC50 (HEL [3]) [µM] | EC50 (CCRF-CEM [5]) [µM] | EC50 (HEL [6]) [µM] | CC50 (MT4 [2]) [µM] | CC50 (HEL [4]) [µM] | EC50 (MT4 [7]) [µM] | MCC (HEL [8]) [µM] | EC50 (MT4 [9]) [µM] | CC50 (CCRF-CEM [10]) [µM] | CC50 (CCRF-CEM [11]) [µM] |
| --- | --- | --- | --- | --- | --- | --- | --- | --- | --- | --- | --- |
| COC(=O)CCNC1=CS(=O)(=O)O[C@@]12[C@@H](CO[Si](C)(C)C(C)(C)C)O[C@@H](n1cc(C)c(=O)n(C)c1=O)[C@@H]2O[Si](C)(C)C(C)(C)C | > 250 | > 400 | > 250 | > 400 | > 250 | 94 | > 250 | ≥ 400 | > 250 | > 250 |  |
| Cc1cn([C@@H]2O[C@H](CO[Si](C)(C)C(C)(C)C)[C@@]3(OS(=O)(=O)C=C3NCCC(=O)OCc3ccccc3)[C@H]2O[Si](C)(C)C(C)(C)C)c(=O)n(C)c1=O | > 250 | > 400 | > 250 | > 400 | > 250 | > 200 | > 250 | ≥ 400 | > 250 | > 250 |  |
| Cc1cn([C@@H]2O[C@H](CO[Si](C)(C)C(C)(C)C)[C@@]3(OS(=O)(=O)C=C3NCCC(N)=O)[C@H]2O[Si](C)(C)C(C)(C)C)c(=O)n(C)c1=O | > 10 | 29 | 5 | > 16 | 20 | 14.8 | > 10 | ≥ 80 | > 10 |  | 21 |

More lines, main results first:

| EC50 (CCRF-CEM [1]) [µM] | EC50 (HEL [3]) [µM] | EC50 (CCRF-CEM [5]) [µM] | EC50 (HEL [6]) [µM] | Structure (SMILES) | CC50 (MT4 [2]) [µM] | CC50 (HEL [4]) [µM] | EC50 (MT4 [7]) [µM] | MCC (HEL [8]) [µM] | EC50 (MT4 [9]) [µM] | CC50 (CCRF-CEM [10]) [µM] | CC50 (CCRF-CEM [11]) [µM] |
| --- | --- | --- | --- | --- | --- | --- | --- | --- | --- | --- | --- |
| > 10 | 32 | > 10 | ≥ 50 | Cc1cn([C@@H]2O[C@H](CO[Si](C)(C)C(C)(C)C)[C@@]3(OS(=O)(=O)C=C3NCC(=O)O)[C@H]2O[Si](C)(C)C(C)(C)C)c(=O)n(C)c1=O | 30 | 136 | > 10 | 300 | > 10 | 65 |  |
| > 10 | 8 | > 10 | > 16 | Cc1cn([C@@H]2O[C@H](CO[Si](C)(C)C(C)(C)C)[C@@]3(OS(=O)(=O)C=C3NCCC(=O)O)[C@H]2O[Si](C)(C)C(C)(C)C)c(=O)n(C)c1=O | 11.5 | 34 | > 50 | 80 | > 50 | 19.4 |  |
| > 2 | > 3.2 | > 2 | > 3.2 | Cc1cn([C@@H]2O[C@H](CO[Si](C)(C)C(C)(C)C)[C@@]3(OS(=O)(=O)C=C3NCC(N)=O)[C@H]2O[Si](C)(C)C(C)(C)C)c(=O)n(C)c1=O | 14.9 | 13.5 | > 10 | 16 | > 10 | 14.6 |  |
